The source made the active and inactive calls. No cut-off for these calls is given here.
Experiments:
Escherichia coli [1] = assay: Antimicrobial activity against Escherichia coli CCM 3954 up to 200 uM after 24 to 48 hrs by broth microdilution method; type: functional, organism-based
Escherichia coli [2] = assay: Antimicrobial activity against multidrug-resistant Escherichia coli C/16702 up to 200 uM after 24 to 48 hrs by broth microdilution method; type: functional, organism-based
MRC5 [3] = assay: Selectivity index, ratio of IC50 for human MRC5 cells to IC50 for human K562-TAX cells; type: functional
BJ [4] = assay: Cytostatic activity against human BJ cells after 72 hrs by MTT assay; type: ADME, cell-based
Outline: (§1)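 Cells were seeded at 25,000–30,000 per well and pre-incubated for 24 h at 37°C in 5% CO2. Four-fold compound dilutions were added in duplicate and incubated for 72 h. MTT was added for 1–4 h, and formazan was dissolved in 10% aq SDS (pH 5.5) overnight at 37°C. OD was read at 540 nm. IC50 came from dose-response curves, mean ± SD of eight independent experiments.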

Pseudomonas aeruginosa [5] = assay: Antimicrobial activity against Pseudomonas aeruginosa CCM 395 up to 200 uM after 24 to 48 hrs by broth microdilution method; type: functional, organism-based
Nucleic Acid [6] = assay: Binding affinity to DNA (unknown origin) assessed as DNA intercalation by UV-visible spectrophotometry in presence of Co2+; type: nucleic-acid assay
[7] = Cytostatic activity against human CEM-DNR cells after 72 hrs by MTT assay; type: functional, cell-based; outline: as §1
[8] = Metal chelating activity of the compound assessed as formation of Cr3+ complex by UV-vis spectrometry; type: physicochemical
BJ [9] = assay: Selectivity index, ratio of IC50 for human BJ cells to IC50 for human CEM-DNR cells; type: functional
[10] = Metal chelating activity of the compound assessed as formation of Fe3+ complex by UV-vis spectrometry; type: physicochemical
K562 [11] = assay: Cytostatic activity against human K562 cells after 72 hrs by MTT assay; type: functional, cell-based; settings: K562, 72 h; outline: as §1
Nucleic Acid [12] = assay: Binding affinity to DNA (unknown origin) assessed as DNA intercalation by UV-visible spectrophotometry in presence of Cu2+; type: nucleic-acid assay
Enterococcus faecalis = assay: Antimicrobial activity against Enterococcus faecalis CCM 4224 up to 200 uM after 24 to 48 hrs by broth microdilution method; type: functional, organism-based
[13] = Metal chelating activity of the compound assessed as formation of Ca2+ complex by UV-vis spectrometry; type: physicochemical
Nucleic Acid [14] = assay: Binding affinity to DNA (unknown origin) assessed as DNA intercalation by UV-visible spectrophotometry in presence of Zn2+; type: nucleic-acid assay
[15] = Metal chelating activity of the compound assessed as formation of Mn2+ complex by UV-vis spectrometry; type: physicochemical
[16] = Cytostatic activity against human HCT116 cells after 72 hrs by MTT assay; type: functional, cell-based; settings: HCT-116, 72 h; outline: as §1
HCT-116 [17] = assay: Selectivity index, ratio of IC50 for human MRC5 cells to IC50 for human HCT116 cells; type: functional
Candida albicans = assay: Antifungal activity against Candida albicans up to 200 uM after 24 to 48 hrs by broth microdilution method; type: functional, organism-based
BJ [18] = assay: Selectivity index, ratio of IC50 for human BJ cells to IC50 for human K562 cells; type: functional
BJ [19] = assay: Selectivity index, ratio of IC50 for human BJ cells to IC50 for human p53-/- HCT116 cells; type: functional
CEM-DNR = assay: Selectivity index, ratio of IC50 for human MRC5 cells to IC50 for human CEM-DNR cells; type: functional
Nucleic Acid [20] = assay: Binding affinity to DNA (unknown origin) assessed as DNA intercalation by UV-visible spectrophotometry in presence of Fe3+; type: nucleic-acid assay
MRC5 [21] = assay: Cytostatic activity against human MRC5 cells after 72 hrs by MTT assay; type: ADME, cell-based; settings: MRC5, 72 h; outline: as §1
K562 [22] = assay: Selectivity index, ratio of IC50 for human MRC5 cells to IC50 for human K562 cells; type: functional
[23] = Metal chelating activity of the compound assessed as formation of Co2+ complex by UV-vis spectrometry; type: physicochemical
Staphylococcus aureus [24] = assay: Antimicrobial activity against Staphylococcus aureus CCM 3953 up to 200 uM after 24 to 48 hrs by broth microdilution method; type: functional, organism-based
[25] = Metal chelating activity of the compound assessed as formation of Ni2+ complex by UV-vis spectrometry; type: physicochemical
Candida parapsilosis = assay: Antifungal activity against Candida parapsilosis up to 200 uM after 24 to 48 hrs by broth microdilution method; type: functional, organism-based
Candida tropicalis = assay: Antifungal activity against Candida tropicalis up to 200 uM after 24 to 48 hrs by broth microdilution method; type: functional, organism-based
Staphylococcus aureus [26] = assay: Antimicrobial activity against methicillin-resistant Staphylococcus aureus MRSA 4591 up to 200 uM after 24 to 48 hrs by broth microdilution method; type: functional, organism-based
[27] = Cytostatic activity against human K562-TAX cells after 72 hrs by MTT assay; type: functional, cell-based; outline: as §1
BJ [28] = assay: Selectivity index, ratio of IC50 for human BJ cells to IC50 for human K562-TAX cells; type: functional
[29] = Metal chelating activity of the compound assessed as formation of Fe2+ complex by UV-vis spectrometry; type: physicochemical
[30] = Metal chelating activity of the compound assessed as formation of Mg2+ complex by UV-vis spectrometry; type: physicochemical
[31] = Metal chelating activity of the compound assessed as formation of Zn2+ complex by UV-vis spectrometry; type: physicochemical
A549 [32] = assay: Selectivity index, ratio of IC50 for human BJ cells to IC50 for human A549 cells; type: functional
Nucleic Acid [33] = assay: Binding affinity to DNA (unknown origin) assessed as DNA intercalation by UV-visible spectrophotometry; type: nucleic-acid assay
[34] = Metal chelating activity of the compound assessed as formation of Cu2+ complex by UV-vis spectrometry; type: physicochemical
A549 [35] = assay: Cytostatic activity against human A549 cells after 72 hrs by MTT assay; type: functional, cell-based; settings: A549, 72 h; outline: as §1
Pichia kudriavzevii = assay: Antifungal activity against Candida crusei up to 200 uM after 24 to 48 hrs by broth microdilution method; type: functional, organism-based
HCT-116 [36] = assay: Selectivity index, ratio of IC50 for human MRC5 cells to IC50 for human p53-/- HCT116 cells; type: functional
CCRF-CEM = assay: Cytostatic activity against human CCRF-CEM cells after 72 hrs by MTT assay; type: functional, cell-based; outline: as §1
Nucleic Acid [37] = assay: Binding affinity to DNA (unknown origin) assessed as DNA intercalation by UV-visible spectrophotometry in presence of Ni2+; type: nucleic-acid assay
[38] = system: Staphylococcus haemolyticus; assay: Antimicrobial activity against methicillin-resistant Staphylococcus haemolyticus A1/16568 up to 200 uM after 24 to 48 hrs by broth microdilution method; type: functional, organism-based
BJ [39] = assay: Selectivity index, ratio of IC50 for human BJ cells to IC50 for human CCRF-CEM cells; type: functional; settings: pooled result: one value given for 2 cell lines, strains, targets or settings
BJ [40] = assay: Selectivity index, ratio of IC50 for human BJ cells to IC50 for human HCT116 cells; type: functional
[41] = Cytostatic activity against human p53-/- HCT116 cells after 72 hrs by MTT assay; type: functional, cell-based; settings: HCT-116, 72 h; outline: as §1
A549 [42] = assay: Selectivity index, ratio of IC50 for human MRC5 cells to IC50 for human A549 cells; type: functional
Pseudomonas aeruginosa [43] = assay: Antimicrobial activity against multidrug-resistant Pseudomonas aeruginosa A/16575 up to 200 uM after 24 to 48 hrs by broth microdilution method; type: functional, organism-based

O=C(N/N=C/c1cc(Cl)ccc1O)c1ccc2c3c(ccc2c1)N1Cc2c(ccc4cc(C(=O)N/N=C/c5cc(Cl)ccc5O)ccc24)N(C3)C1
Activity (Escherichia coli [1]): inactive
Activity (Escherichia coli [2]): inactive
Ratio IC50 (MRC5 [3]): 1
IC50 (BJ [4]): > 100 µM
Activity (Pseudomonas aeruginosa [5]): inactive
Activity (Nucleic Acid [6]): Active
IC50 [7]: > 100 µM
Activity [8]: Not Active
Ratio IC50 (BJ [9]): 1
Activity [10]: Active
IC50 (K562 [11]): > 100 µM
Activity (Nucleic Acid [12]): Active
Activity (Enterococcus faecalis): inactive
Activity [13]: Not Active
Activity (Nucleic Acid [14]): Active
Activity [15]: Not Active
IC50 [16]: > 100 µM
Ratio IC50 (HCT-116 [17]): 1
Activity (Candida albicans): inactive
Ratio IC50 (BJ [18]): 1
Ratio IC50 (BJ [19]): 1
Ratio IC50 (CEM-DNR): 1
Activity (Nucleic Acid [20]): Active
IC50 (MRC5 [21]): > 100 µM
Ratio IC50 (K562 [22]): 1
Activity [23]: Active
Activity (Staphylococcus aureus [24]): inactive
Activity [25]: Active
Activity (Candida parapsilosis): inactive
Activity (Candida tropicalis): inactive
Activity (Staphylococcus aureus [26]): inactive
IC50 [27]: > 100 µM
Ratio IC50 (BJ [28]): 1
Activity [29]: Not Active
Activity [30]: Not Active
Activity [31]: Active
Ratio IC50 (A549 [32]): 1
Activity (Nucleic Acid [33]): inactive
Activity [34]: Active
IC50 (A549 [35]): > 100 µM
Activity (Pichia kudriavzevii): inactive
Ratio IC50 (HCT-116 [36]): 1
IC50 (CCRF-CEM): 42.1 µM
Activity (Nucleic Acid [37]): Active
Activity [38]: inactive
Ratio IC50 (BJ [39]): 2.4
Ratio IC50 (BJ [40]): 1
IC50 [41]: > 100 µM
Ratio IC50 (A549 [42]): 1
Activity (Pseudomonas aeruginosa [43]): inactive

O=C(N/N=C/c1cc([N+](=O)[O-])ccc1O)c1ccc2c3c(ccc2c1)N1Cc2c(ccc4cc(C(=O)N/N=C/c5cc([N+](=O)[O-])ccc5O)ccc24)N(C3)C1
Activity (Escherichia coli [1]): inactive
Activity (Escherichia coli [2]): inactive
Ratio IC50 (MRC5 [3]): 0.9
IC50 (BJ [4]): > 100 µM
Activity (Pseudomonas aeruginosa [5]): inactive
Activity (Nucleic Acid [6]): Active
IC50 [7]: > 100 µM
Activity [8]: Not Active
Ratio IC50 (BJ [9]): 0.9
Activity [10]: Active
IC50 (K562 [11]): > 100 µM
Activity (Nucleic Acid [12]): Active
Activity (Enterococcus faecalis): inactive
Activity [13]: Not Active
Activity (Nucleic Acid [14]): Active
Activity [15]: Not Active
IC50 [16]: > 100 µM
Ratio IC50 (HCT-116 [17]): 0.9
Activity (Candida albicans): inactive
Ratio IC50 (BJ [18]): 0.9
Ratio IC50 (BJ [19]): 0.9
Ratio IC50 (CEM-DNR): 0.9
Activity (Nucleic Acid [20]): Active
IC50 (MRC5 [21]): 88.8 µM
Ratio IC50 (K562 [22]): 0.9
Activity [23]: Active
Activity (Staphylococcus aureus [24]): inactive
Activity [25]: Active
Activity (Candida parapsilosis): inactive
Activity (Candida tropicalis): inactive
Activity (Staphylococcus aureus [26]): inactive
IC50 [27]: > 100 µM
Ratio IC50 (BJ [28]): 0.9
Activity [29]: Not Active
Activity [30]: Not Active
Activity [31]: Active
Ratio IC50 (A549 [32]): 0.9
Activity (Nucleic Acid [33]): inactive
Activity [34]: Active
IC50 (A549 [35]): > 100 µM
Activity (Pichia kudriavzevii): inactive
Ratio IC50 (HCT-116 [36]): 0.9
IC50 (CCRF-CEM): > 100 µM
Activity (Nucleic Acid [37]): Active
Activity [38]: inactive
Ratio IC50 (BJ [39]): 0.9
Ratio IC50 (BJ [40]): 0.9
IC50 [41]: > 100 µM
Ratio IC50 (A549 [42]): 0.9
Activity (Pseudomonas aeruginosa [43]): inactive

COc1cccnc1/C=N/NC(=O)c1ccc2c3c(ccc2c1)N1Cc2c(ccc4cc(C(=O)N/N=C/c5ncccc5OC)ccc24)N(C3)C1
Activity (Escherichia coli [1]): inactive
Activity (Escherichia coli [2]): inactive
Ratio IC50 (MRC5 [3]): 34.1
IC50 (BJ [4]): > 100 µM
Activity (Pseudomonas aeruginosa [5]): inactive
Activity (Nucleic Acid [6]): Active
IC50 [7]: 6.71 µM
Activity [8]: Not Active
Ratio IC50 (BJ [9]): 14.9
Activity [10]: Active
IC50 (K562 [11]): 55.6 µM
Activity (Nucleic Acid [12]): Active
Activity (Enterococcus faecalis): inactive
Activity [13]: Not Active
Activity (Nucleic Acid [14]): Active
Activity [15]: Not Active
IC50 [16]: 85.7 µM
Ratio IC50 (HCT-116 [17]): 1.2
Activity (Candida albicans): inactive
Ratio IC50 (BJ [18]): 1.8
Ratio IC50 (BJ [19]): 1
Ratio IC50 (CEM-DNR): 14.9
Activity (Nucleic Acid [20]): Active
IC50 (MRC5 [21]): > 100 µM
Ratio IC50 (K562 [22]): 1.8
Activity [23]: Active
Activity (Staphylococcus aureus [24]): inactive
Activity [25]: Active
Activity (Candida parapsilosis): inactive
Activity (Candida tropicalis): inactive
Activity (Staphylococcus aureus [26]): inactive
IC50 [27]: 2.93 µM
Ratio IC50 (BJ [28]): 34.1
Activity [29]: Not Active
Activity [30]: Not Active
Activity [31]: Active
Ratio IC50 (A549 [32]): 1
Activity (Nucleic Acid [33]): inactive
Activity [34]: Active
IC50 (A549 [35]): > 100 µM
Activity (Pichia kudriavzevii): inactive
Ratio IC50 (HCT-116 [36]): 1
IC50 (CCRF-CEM): 36.6 µM
Activity (Nucleic Acid [37]): Active
Activity [38]: inactive
Ratio IC50 (BJ [39]): 2.7
Ratio IC50 (BJ [40]): 1.2
IC50 [41]: > 100 µM
Ratio IC50 (A549 [42]): 1
Activity (Pseudomonas aeruginosa [43]): inactive

Source: ChEMBL document CHEMBL3400013, “Synthesis and biological activity evaluation of hydrazone derivatives based on a Tröger's base skeleton” (Bioorg Med Chem, 2015)
